18 molecules from ChEMBL document CHEMBL5223176, “Design, synthesis, docking, and biochemical characterization of non-nucleoside SARS-CoV-2 RdRp inhibitors” (Bioorg Med Chem, 2023) can be followed below.

Molecules are shown by their SMILES. The source made the active and inactive calls.

The nature of data set [1]: Kinetic solubility of the compound in pH 7.4 PBS incubated for 24 hrs by UPLC/MS analysis. The class given is physicochemical. Conditions: buffer, pH 7.4, 24 h.
Data set [2] can be described thus: Metabolic stability in mouse liver microsomes assessed as half life preincubated with microsomes for 15 mins followed by NADPH addition and measured upto 60 mins by LC-MS/MS analysis. Conditions: time < 75 min. The class given is ADME, Microsome. Summed up: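 Compound at 4.6 µM final preincubated 15 min at 37 °C with mouse liver microsomes in 0.1 M Tris-HCl pH 7.4, then NADPH, G6P, G6PDH and MgCl2 added; sampled at 0, 5, 15, 30, 60 min into cold acetonitrile with internal standard. LC-MS/MS with positive ESI; percent remaining versus t = 0; half-life from one-phase decay non-linear regression.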
(In general: Liver microsomes are vesicles of endoplasmic reticulum, rich in cytochrome P450 enzymes.)

Data set [3] in a line: Metabolic stability in mouse plasma assessed as half life measured upto 120 mins by LC-MS/MS analysis. The class given is ADME, cell-free. In outline:
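Compound at 2 µM final incubated at 37 °C for up to 2 h in mouse plasma with 5 % DMSO; sampled at 0, 5, 15, 30, 60, 120 min into cold acetonitrile with internal standard, centrifuged, supernatant diluted 1:1 with water and quantified by LC-MS/MS.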

For the next data set, the system named is HEK293. Put plainly: Cytotoxicity against HEK293 cells assessed as inhibition of cell growth at 100 uM incubated for 24 to 48 hrs by MTT assay. Type of data set: toxicity, cell-based. Conditions: human, hek293, 100 µM, time 24-48 hrs. In outline: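 HEK-293 cells grown in DMEM with 2 mM L-glutamine, 10 % heat-inactivated FBS, 1 % penicillin/streptomycin, 37 °C, 5 % CO2; seeded 10,000 cells/well, treated 24 h after seeding for 24 or 48 h, vehicle DMSO 0.5 % final. MTT 0.5 mg/ml for 2 h, formazan dissolved in ethanol, absorbance 570 nm (ref 650 nm); 8 serial dilutions in triplicate, three independent experiments, mean ± SD.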
On the technique in general: Tetrazolium dyes change colour on reduction, which living cells bring about.

A further data set relates to SARS-CoV-2. In words: Antiviral activity against SARS-CoV-2 human/Czech Republic/951/2020 infected in African green monkey Vero cells pretreated […] followed by viral infection and measured after 48 hrs by viral titer reduction assay. Type of data set: functional, organism-based. The following applies: Severe acute respiratory syndrome coronavirus 2, human/Czech Republic/951/2020, Vero.

The target of data set [4] is Replicase polyprotein 1ab (Severe acute respiratory syndrome coronavirus 2) (UniProt P0DTD1). In words: (§1) Inhibition of SARS-CoV-2 RdRp using ATP substrate preincubated with compound for 30 mins followed by substrate addition and measured after 30 mins by Alphascreen microplate reader analysis. The following applies: time 60.0 min. (Alpha assays give light when donor and acceptor beads are brought close together.)

The target of data set [5] is Replicase polyprotein 1ab (Severe acute respiratory syndrome coronavirus 2, UniProt P0DTD1). The data set is described as §1.

`O=c1c(OCCO)c(-c2ccc(O)c(O)c2)oc2cc(O)cc(O)c12` displayed a Kinetic_solubility in data set [1] of 167 µM. In addition, the figures for the half-life in data set [2] and in data set [3] were greater than 2 h and greater than 1 h, respectively. Also, the Activity result in the data set with HEK293 is given as “Non-Toxic”.
On to `CCCCOc1c(-c2ccc(O)c(O)c2)oc2cc(O)cc(O)c2c1=O`, for which the Kinetic_solubility in data set [1] was determined as 156 µM. The half-life (as a rule, the time needed for the level to fall by half in the phase considered) in data set [2] was greater than 2 h; in data set [3], greater than 1 h. The Activity result with HEK293 is on record as “Non-Toxic”.
Consider `O=c1c(O)c(-c2ccc(O)c(O)c2)oc2cc(O)cc(O)c12` [QUERCETIN], for which the half-life in data set [2] is 0.117 h; in data set [3] it was greater than 1 h.
In the case of `O=C(N[C@@H](Cc1ccc(O)cc1)C(=O)O)c1cc(-c2ccccc2)c(=O)n2c1sc1ccc(OC3CCCCC3)cc12`, in the data set with SARS-CoV-2, the EC50 (usually the concentration that produces a half-maximal response) was 0.65 µM.
With `O=c1cc(C(CCCC(F)(F)F)c2ccc(O)c(O)c2)oc2cccc(O)c12` (stereo not drawn), the inhibition entry in data set [4] is “inactive”.
The molecule `CCCc1c(-c2ccc(O)c(O)c2)oc2cc(O)cc(O)c2c1=O` came in with a Kinetic_solubility in data set [1] of 13 µM.
Regarding `O=c1cc(-c2ccc(O)c(O)c2)oc2cc(O)cc(O)c12` [LUTEOLIN], the figures for the half-life in data set [2] and in data set [3] were greater than 2 h and greater than 1 h, respectively.
On to `O=C(Nc1ccc(O)c(O)c1)c1cc(=O)c2c(O)cccc2o1`, for which the Kinetic_solubility in data set [1] came out at 65 µM. Further, the half-life in data set [2] worked out at 1.38 h; in data set [3], 1 h.
As to `CC(c1ccc(O)c(O)c1)c1cc(=O)c2c(O)cccc2o1` (stereo not drawn), the Kinetic_solubility in data set [1] came to 165 µM. The half-life in data set [2] is greater than 2 h; in data set [3], greater than 1 h. The Activity result in the data set with HEK293 is reported as “Non-Toxic”.
Turning to `O=c1c(OCCCO)c(-c2ccc(O)c(O)c2)oc2cc(O)cc(O)c12`, the half-life is 1.5 h in data set [2] and 1 h in data set [3]. Besides, the Activity result in the data set with HEK293 is on record as “Non-Toxic”.
With `O=c1cc(CCc2ccc(O)c(O)c2)oc2cccc(O)c12`, in data set [1], the Kinetic_solubility was found to be 67 µM. Also, the half-life in data set [2] is greater than 2 h; in data set [3] it was greater than 1 h.
Take `O=C(Oc1ccc(O)c(O)c1)c1cc(=O)c2c(O)cccc2o1`: the Kinetic_solubility in data set [1] is less than 1 µM.
`O=c1cc(/C=C/c2ccc(O)c(O)c2)oc2cccc(O)c12` had a Kinetic_solubility in data set [1] of less than 1 µM.
`O=C(NCCNC(=S)Nc1ccc(O)c(O)c1)c1cc(=O)c2c(O)cccc2o1`: the Kinetic_solubility in data set [1] is less than 1 µM.
The molecule `O=c1cc(Cc2ccc(O)c(O)c2)oc2cccc(O)c12` gave a Kinetic_solubility in data set [1] of 63 µM. The half-life in data set [2] was greater than 2 h; in data set [3], greater than 1 h.
`Cc1c(-c2ccc(O)c(O)c2)oc2cc(O)cc(O)c2c1=O` returned a Kinetic_solubility in data set [1] of 32 µM.
`CCCCC(c1ccc(O)c(O)c1)c1cc(=O)c2c(O)cccc2o1` (stereo not drawn): in data set [5], the IC50 (usually the concentration at which inhibition is half-maximal) is greater than 100 µM.
Consider `CCCCc1c(-c2ccc(O)c(O)c2)oc2cc(O)cc(O)c2c1=O`, for which the IC50 in data set [5] was 6 µM. The molecule also displayed a Kinetic_solubility in data set [1] of less than 1 µM.
